One block for each compound: values may come before it. The source made the active and inactive calls. The rule behind the calls is not given here.
What was measured:
SK-BR-3 [1] = assay: Cell cycle arrest in human SKBR3 cells assessed as accumulation at subG1 phase at 0.5 uM after 48 hrs by flow cytometric analysis (reference value: 7 +/- 1%); type: functional
SK-BR-3 [2] = assay: Cell cycle arrest in human SKBR3 cells assessed as accumulation at G2/M phase at 0.5 uM after 48 hrs by flow cytometric analysis (reference value: 21 +/- 1%); type: functional
SK-BR-3 [3] = assay: Cell cycle arrest in human SKBR3 cells assessed as accumulation at S phase at 0.5 uM after 48 hrs by flow cytometric analysis (reference value: 19 +/- 6%); type: functional
Oryctolagus cuniculus [4] = organism: Oryctolagus cuniculus; assay: Inhibition of HSP90 in rabbit reticulocyte lysate assessed as inhibition of heat-denatured luciferase refolding after 30 mins by luminescence plate reader analysis
Method in brief: (§1)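 Rabbit reticulocyte lysate with ATP regeneration (10 mM phosphocreatine, 1 mM ATP, 17.5 IU creatine kinase) preincubated with compound 20 min on ice; firefly luciferase (100 nM) heat-denatured 40 °C 8 min, diluted 10-fold into lysate; 28 °C, triplicate aliquots luminescence-read at 0, 15, 30, 60 min; mean RLU or % of DMSO.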

Oryctolagus cuniculus [5] = organism: Oryctolagus cuniculus; assay: Inhibition of HSP90 in rabbit reticulocyte lysate assessed as inhibition of heat-denatured luciferase refolding at 0.5 uM by luminescence plate reader analysis; conditions: TDE = time-dependent effect; method in brief: as §1
SK-BR-3 [6] = assay: Cell cycle arrest in human SKBR3 cells assessed as accumulation at G0/G1 phase at 0.5 uM after 48 hrs by flow cytometric analysis (reference value: 54 +/- 2%); type: functional
SK-BR-3 [7] = assay: Cytotoxicity against human SKBR3 cells assessed as growth inhibition at 100 uM after 18 hrs by capillary-based flow cytometric analysis; type: functional, cell-based
Method in brief: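 Short-term viability: SKBR3 cells exposed overnight under the same conditions as the surface-HER2 screen, then stained with a DNA-staining viability reagent; viable cell number counted by capillary flow cytometry.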

Heat shock protein HSP90 [8] = molecular target: T1, Heat shock protein HSP90 (Homo sapiens, UniProt P07900+P08238); assay: Inhibition of HSP90 in human SKBR3 cells assessed as depletion of cell surface HER2 protein level at 100 uM after 18 hrs by immunofluorescence-based flow cytometric analysis relative to control; conditions: SK-BR-3
Method in brief: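 SKBR3 cells treated 18 h at 100 µM (controls: DMSO, GA 0.5 µM, NB 500 µM), trypsinized, blocked in goat serum/PBA (pH 7.6) on ice, anti-HER2 20 µg/mL 30 min then Alexa 488 secondary 2 µg/mL 20 min on ice; mean fluorescence intensity by flow cytometry, isotype antibody control.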

Heat shock protein HSP90 [9] = molecular target: T1, Heat shock protein HSP90; assay: Inhibition of HSP90 in human MCF7 cells assessed as depletion of cell surface HER2 protein level after 18 hrs by flow cytometry
SK-BR-3 [10] = assay: Cell cycle arrest in human SKBR3 cells assessed as accumulation at subG1 phase after 48 hrs by flow cytometric analysis; type: functional, cell-based
SK-BR-3 [11] = assay: Cell cycle arrest in human SKBR3 cells assessed as accumulation at subG1 phase at 12.5 to 25 uM by flow cytometric analysis; type: functional, cell-based; conditions: TDE = time-dependent effect
SK-BR-3 [12] = assay: Cell cycle arrest in human SKBR3 cells assessed as accumulation at subG1 phase at 12.5 uM after 48 hrs by flow cytometric analysis (reference value: 7 +/- 1%); type: functional
SK-BR-3 [13] = assay: Cell cycle arrest in human SKBR3 cells assessed as accumulation at subG1 phase at 25 uM after 48 hrs by flow cytometric analysis (reference value: 7 +/- 1%); type: functional
SK-BR-3 [14] = assay: Cell cycle arrest in human SKBR3 cells assessed as accumulation at G2/M phase at 12.5 uM after 48 hrs by flow cytometric analysis (reference value: 21 +/- 1%); type: functional
SK-BR-3 [15] = assay: Cell cycle arrest in human SKBR3 cells assessed as accumulation at G2/M phase at 25 uM after 48 hrs by flow cytometric analysis (reference value: 21 +/- 1%); type: functional
SK-BR-3 [16] = assay: Cell cycle arrest in human SKBR3 cells assessed as accumulation at S phase at 12.5 uM after 48 hrs by flow cytometric analysis (reference value: 19 +/- 6%); type: functional
SK-BR-3 [17] = assay: Cell cycle arrest in human SKBR3 cells assessed as accumulation at S phase at 25 uM after 48 hrs by flow cytometric analysis (reference value: 19 +/- 6%); type: functional
SK-BR-3 [18] = assay: Cell cycle arrest in human SKBR3 cells assessed as accumulation at G0/G1 phase at 12.5 uM after 48 hrs by flow cytometric analysis (reference value: 54 +/- 2%); type: functional
SK-BR-3 [19] = assay: Cell cycle arrest in human SKBR3 cells assessed as accumulation at G0/G1 phase at 25 uM after 48 hrs by flow cytometric analysis (reference value: 54 +/- 2%); type: functional
Oryctolagus cuniculus [20] = organism: Oryctolagus cuniculus; assay: Inhibition of HSP90 in rabbit reticulocyte lysate assessed as inhibition of heat-denatured luciferase refolding at 100 uM by luminescence plate reader analysis; conditions: TDE = time-dependent effect; method in brief: as §1
Mus musculus = organism: Mus musculus; assay: Inhibition of HSP90 in mouse 3T3-Y9-B12 cells assessed as activation of HSF1 at 0.78 to 25 uM after overnight incubation by GFP reporter gene assay relative to control; type: cell-based
Method in brief: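 3T3-Y9-B12 mouse fibroblasts carrying a GFP gene under a minimal heat-shock element; near-confluent monolayers given serial dilutions in triplicate wells overnight, DMSO ≤0.25% vehicle, GA 0.5 µM positive control; after PBS wash, fluorescence at 485/525 nm, normalized to DMSO.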

MCF7 = assay: Cytotoxicity against ER-positive human MCF7 cells expressing low level of HER2 after 3 days by MTT assay; type: functional, cell-based; conditions: MCF7, 72 h
Method in brief: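 MCF-7 seeded 2,000 cells/well, serial dilutions added after 24 h, 72 h exposure; MTT at 500 µg/mL final, 3 h at 37 °C, formazan dissolved in DMSO, absorbance 570 nm minus 650 nm background. Triplicates, at least two experiments; IC50 = concentration cutting viable signal by 50% of DMSO control.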

Heat shock protein HSP90 [21] = molecular target: T1, Heat shock protein HSP90; assay: Inhibition of HSP90 in human SKBR3 cells assessed as aggregation of intracellular HER2 at 25 uM after 18 hrs by DAPI staining-based immunofluorescence microscopic analysis; type: cell-based; conditions: SK-BR-3
Method in brief: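 SKBR3 in chamber slides adhered overnight, treated 18 h, fixed 4% paraformaldehyde, permeabilized 1% Triton X-100, goat-serum block; anti-HER2 (20 µg/mL) then Alexa Fluor 488 secondary (2 µg/mL) on ice, DAPI nuclear counterstain; imaged at 160× with identical exposures. GA 0.5 µM positive control.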

Heat shock protein HSP90 [22] = molecular target: T1, Heat shock protein HSP90; assay: Inhibition of HSP90 in human MCF7 cells assessed as depletion of total HER2 protein level at 12.5 to 25 uM after 18 hrs by Western blot analysis; type: cell-based
Method in brief: (§2)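 MCF-7 cells at 70% confluence treated 18 h; floating plus trypsinized cells pooled, lysed in NP-40 buffer (pH 7.4) with protease/phosphatase inhibitors; 20 µg protein on 7.5% SDS-PAGE, nitrocellulose, milk block; probed for HER2 (2.0 µg/mL monoclonal) or HSP72, alkaline-phosphatase secondary, NBT/BCIP development; Ponceau S loading check.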

Heat shock protein HSP90 [23] = molecular target: T1, Heat shock protein HSP90; assay: Inhibition of HSP90 in human MCF7 cells assessed as depletion of total HER2 protein level at 50 uM after 18 hrs by Western blot analysis relative to control; type: cell-based; method in brief: as §2
SK-BR-3 [24] = assay: Cytotoxicity against ER-negative human SKBR3 cells expressing high level of HER2 after 3 days by MTT assay; type: functional, cell-based; conditions: SK-BR-3, 72 h
Method in brief: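 SKBR3 cells in RPMI 1640 with 10% FBS exposed to serial dilutions for 3 days; MTT dye-reduction read-out of relative viable cell number. IC50 taken as concentration giving 50% reduction versus DMSO-treated cells.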

inhibition (Oryctolagus cuniculus [4]): Dose-dependent effect | inhibition (Oryctolagus cuniculus [5]): tde
SMILES: COC1=C2C[C@@H](C)C[C@H](OC)[C@H](O)[C@@H](C)/C=C(\C)[C@H](OC(N)=O)[C@@H](OC)/C=C\C=C(/C)C(=O)NC(=CC1=O)C2=O [GELDANAMYCIN]
Activity (SK-BR-3 [1]): 16% | Activity (SK-BR-3 [2]): 18% | Activity (SK-BR-3 [3]): 10% | Activity (SK-BR-3 [6]): 65%

inhibition (Heat shock protein HSP90 [8]): 40% | EC50 (Heat shock protein HSP90 [9]): > 50 µM
SMILES: CO[C@@H]1[C@@H](OC(=O)c2ccc(C)[nH]2)[C@@H](O)[C@H](Oc2ccc3c(O)c(NC(=O)c4cc5ccccc5[nH]4)c(=O)oc3c2C)OC1(C)C
growth inhibition (GI) (SK-BR-3 [7]): Active

inhibition (Oryctolagus cuniculus [4]): Dose-dependent effect | inhibition (Oryctolagus cuniculus [20]): tde | inhibition (Heat shock protein HSP90 [21]): Active | inhibition (Heat shock protein HSP90 [22]): Active | inhibition (Heat shock protein HSP90 [23]): 50% | inhibition (Heat shock protein HSP90 [8]): 40% | EC50 (Heat shock protein HSP90 [9]): 24 µM
SMILES: CO[C@@H]1[C@@H](OC(N)=O)[C@@H](O)[C@H](Oc2ccc3cc(NC(=O)c4ccc(O)c(CC=C(C)C)c4)c(=O)oc3c2C)OC1(C)C
Activity (SK-BR-3 [10]): Dose-dependent effect | Activity (SK-BR-3 [11]): tde | Activity (SK-BR-3 [12]): 22% | Activity (SK-BR-3 [13]): 48% | Activity (SK-BR-3 [14]): 9% | Activity (SK-BR-3 [15]): 15% | Activity (SK-BR-3 [16]): 10% | Activity (SK-BR-3 [17]): 17% | Activity (SK-BR-3 [18]): 62% | Activity (SK-BR-3 [19]): 43% | fold change (FC) (Mus musculus): < 2 | IC50 (MCF7): 15 µM | growth inhibition (GI) (SK-BR-3 [7]): Active | IC50 (SK-BR-3 [24]): 17 µM

inhibition (Heat shock protein HSP90 [23]): 50% | inhibition (Heat shock protein HSP90 [8]): 40% | EC50 (Heat shock protein HSP90 [9]): 41 µM
SMILES: COc1ccc(C(=O)Nc2c(OC)c3ccc(O[C@@H]4OC(C)(C)[C@H](OC)[C@@H](O)[C@H]4O)c(C)c3oc2=O)cc1CC=C(C)C
IC50 (MCF7): 19 µM | growth inhibition (GI) (SK-BR-3 [7]): Active | IC50 (SK-BR-3 [24]): 25 µM
